Structures are written as SMILES. Bounds are passed on as bounds.

One may read the EC30 as the concentration needed for an effect of 30%.

Data set [1] addresses Muscarinic acetylcholine receptor M3 (Homo sapiens) (UniProt P20309). In words: Positive allosteric modulation of recombinant human muscarinic acetylcholine receptor M3 expressed in CHOK1 cells assessed as increase in carbachol-induced intracellular calcium flux at 10 uM preincubated for 5 mins followed by carbachol addition by Fluo4-AM dye based FLIPR assay relative to carbachol. Format: functional, cell-based. To be noted: CHO-K1. The method in brief: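 CHO-K1 cells stably expressing human or rat M1–M5; M2 and M4 lines also co-express human Gα16. Cells loaded with 3.1 μM Fluo-4 AM in HBSS/20 mM HEPES pH 7.5/BSA/2.5 mM probenecid for ~2 h at room temperature. Test substance at 10 μM final, then carbachol (0.0024 nM–100 μM) ~5 min later; Ca2+ read by FLIPR Tetra. Fold shift = carbachol EC50 without / with test substance, from logistic fits.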
In general terms: Calcium flux is commonly read through the fluorescence of an indicator in the cells.

A further data set concerns the target T1, Thrombopoietin receptor (Homo sapiens, UniProt P40238).
T1 sequence (P40238 whole entry): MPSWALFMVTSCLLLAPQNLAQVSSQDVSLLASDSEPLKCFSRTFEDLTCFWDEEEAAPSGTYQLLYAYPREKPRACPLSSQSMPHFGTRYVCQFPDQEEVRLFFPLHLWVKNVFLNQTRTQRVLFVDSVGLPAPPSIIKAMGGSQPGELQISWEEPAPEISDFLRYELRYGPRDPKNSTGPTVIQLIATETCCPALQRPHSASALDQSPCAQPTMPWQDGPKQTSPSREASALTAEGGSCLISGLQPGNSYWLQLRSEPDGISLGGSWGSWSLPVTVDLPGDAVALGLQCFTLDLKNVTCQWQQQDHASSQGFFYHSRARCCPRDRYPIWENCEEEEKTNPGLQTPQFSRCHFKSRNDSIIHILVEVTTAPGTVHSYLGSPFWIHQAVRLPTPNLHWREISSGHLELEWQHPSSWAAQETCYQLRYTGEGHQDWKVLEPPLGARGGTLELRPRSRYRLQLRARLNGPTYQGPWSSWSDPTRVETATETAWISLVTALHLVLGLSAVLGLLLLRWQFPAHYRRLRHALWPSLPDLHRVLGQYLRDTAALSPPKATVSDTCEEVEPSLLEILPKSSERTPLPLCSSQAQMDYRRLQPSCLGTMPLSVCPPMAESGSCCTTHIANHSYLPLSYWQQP
In words: Agonist activity at recombinant human c-Mpl receptor transfected in BA/F3 cells assessed as increase in cell proliferation by cell counting analysis. It is filed as cell-based. To be noted: baf3. In outline: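 Ba/F3 cells stably transfected with human c-Mpl by electroporation with blasticidin selection. 1×10^4 cells/well in RPMI-1640 with 10% FBS, with test substance (100 nM to 10 μM final), overnight at 37°C in 5% CO2. Cell Counting Kit added for about 5 h, then A450 read. Scale: untreated wells 0%, reference c-Mpl agonist at 1 μM 100%. EC30 from logistic regression.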

Chain of Muscarinic acetylcholine receptor M3 (Homo sapiens) (P20309 whole entry, looked up): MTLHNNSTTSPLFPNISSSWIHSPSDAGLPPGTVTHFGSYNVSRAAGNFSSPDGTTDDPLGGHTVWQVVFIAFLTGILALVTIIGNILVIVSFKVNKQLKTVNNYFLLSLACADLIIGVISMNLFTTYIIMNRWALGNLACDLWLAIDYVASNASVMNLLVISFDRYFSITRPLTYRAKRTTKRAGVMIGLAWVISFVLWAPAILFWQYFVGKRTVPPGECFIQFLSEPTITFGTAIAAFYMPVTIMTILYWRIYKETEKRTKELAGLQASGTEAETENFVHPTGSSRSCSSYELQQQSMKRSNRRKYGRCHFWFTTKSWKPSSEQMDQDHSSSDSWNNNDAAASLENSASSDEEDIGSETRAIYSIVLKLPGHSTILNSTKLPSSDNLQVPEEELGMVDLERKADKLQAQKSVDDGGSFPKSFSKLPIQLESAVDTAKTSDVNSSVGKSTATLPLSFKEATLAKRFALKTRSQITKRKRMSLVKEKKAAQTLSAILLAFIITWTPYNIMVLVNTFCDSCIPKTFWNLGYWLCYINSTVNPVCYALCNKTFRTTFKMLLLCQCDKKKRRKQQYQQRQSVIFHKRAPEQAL

With `COc1ccc(-c2nc(NC(=O)c3ccc(OCC(=O)O)cc3)sc2CN2CCCC(C)(C)C2)cc1C(F)(F)F`, the fold change (FC) in data set [1] was 204.
Still for that read-out and setting: with `COc1ccc(-c2nc(NC(=O)c3cnc(C(=O)O)cn3)sc2CN2CCCC(C)(C)C2)cc1C(F)(F)F` the figure was 39.
`COc1ccc(-c2nc(NC(=O)c3cnc(N4CCC(C(=O)O)CC4)cn3)sc2CN2CCCC[C@H]2C)cc1C(F)(F)F.Cl.Cl`: in data set [1], the fold change (FC) turned out to be 94. Also, on Thrombopoietin receptor, the EC30 was greater than 10 µM.
On to `CCC[C@@H]1CCCN1Cc1sc(NC(=O)c2cnc(N3CCC(C(=O)O)CC3)cn2)nc1-c1ccc(OC)c(C(F)(F)F)c1.Cl.Cl`, for which the fold change (FC) in data set [1] worked out at 128. Besides, the 30% effect concentration (EC30) at Thrombopoietin receptor was greater than 10 µM.
The matching figures for `C[C@@H]1CCCN1Cc1sc(NC(=O)c2cnc(N3CCC(C(=O)O)CC3)c(F)c2)nc1-c1cc(Cl)cs1.Cl.Cl`: 132 and 0.0032 µM.
In the case of `COc1ccc(-c2nc(NC(=O)c3cnc(NCC(=O)O)cn3)sc2CN2CCCC(C)(C)C2)cc1C(F)(F)F`, the fold change (FC) in data set [1] came out at 162.
On to `COc1ccc(-c2nc(NC(=O)c3cnc(N4CCC(C(=O)O)CC4)cn3)sc2CN2CCC[C@@H]2C)cc1C(F)(F)F.Cl.Cl`, for which the fold change (FC) in data set [1] was determined as 25. Further, the concentration for an effect of 30% (EC30) on Thrombopoietin receptor is greater than 10 µM.
Turning to `C[C@@H]1CCCN1Cc1sc(NC(=O)c2cnc(N3CCC(C(=O)O)CC3)nc2)nc1-c1cc(Cl)cs1`, the fold change (FC) in data set [1] is 65.
Same read-out and setting: with `COc1ccc(-c2nc(NC(=O)c3cnc(OCC(=O)O)cn3)sc2CN2CCCC(C)(C)C2)cc1C(F)(F)F` the figure was 175.
`C[C@@H]1CCCN1Cc1sc(NC(=O)c2cnc(N3CCC(C(=O)O)CC3)cn2)nc1-c1cc(Cl)cc(C(F)(F)F)c1.Cl.Cl`: in data set [1], the fold change (FC) was found to be 168. In addition, the 30% effect concentration (EC30) on Thrombopoietin receptor was found to be 0.15 µM.
In the same order, the values of `C[C@@H]1CCCN1Cc1sc(NC(=O)c2cnc(N3CCC(C(=O)O)CC3)cn2)nc1-c1ccc(Cl)c(C(F)(F)F)c1.Cl.Cl` are 118 and 1.72 µM.
The matching figures for `COc1ccc(-c2nc(NC(=O)c3cnc(N4CCC(C(=O)O)CC4)cn3)sc2CN2CCCC(C)(C)C2)cc1C(F)(F)F.Cl.Cl`: 238 and greater than 10 µM.
For the compound `COc1ccc(-c2nc(NC(=O)c3cnc(N4CCC(C(=O)O)CC4)cn3)sc2CN2CCC[C@H]2C)cc1C(F)(F)F.Cl.Cl`, in data set [1], the fold change (FC) amounted to 73. In addition, the EC30 at Thrombopoietin receptor is greater than 10 µM.
As to `COc1ccc(-c2nc(NC(=O)c3ccc(O)cc3)sc2CN2CCCC(C)(C)C2)cc1C(F)(F)F`, in data set [1], the fold change (FC) was 8.9.
On the same count and under the same terms, with `C[C@@H]1CCCN1Cc1sc(NC(=O)C2CCN(c3ccc(C(=O)O)cn3)CC2)nc1-c1cc(Cl)cs1` (racemic) the figure was 2.8; with `COc1ccc(-c2nc(NC(=O)c3cnc(N(C)CC(=O)O)cn3)sc2CN2CCCC(C)(C)C2)cc1C(F)(F)F`, 137.
As for `C[C@@H]1CCCN1Cc1sc(NC(=O)c2cnc(N3CCC(C(=O)O)CC3)cn2)nc1-c1cc(Cl)cs1.Cl.Cl`, the fold change (FC) in data set [1] came to 186. The EC30 on Thrombopoietin receptor came out at 0.35 µM.
The matching figures for `COC[C@@H]1CCCN1Cc1sc(NC(=O)c2cnc(N3CCC(C(=O)O)CC3)cn2)nc1-c1ccc(OC)c(C(F)(F)F)c1.Cl.Cl`: 72 and greater than 10 µM.
`COCCN(Cc1sc(NC(=O)c2cnc(N3CCC(C(=O)O)CC3)cn2)nc1-c1ccc(OC)c(C(F)(F)F)c1)CC(C)C.Cl.Cl`: the fold change (FC) in data set [1] came out at 84. The concentration for an effect of 30% (EC30) on Thrombopoietin receptor was greater than 10 µM.

The record behind these values is ChEMBL document CHEMBL4622869, “Discovery and structure-activity relationships study of positive allosteric modulators of the M3 muscarinic acetylcholine receptor” (Bioorg Med Chem, 2020).
